Screens: PubChem BioAssay, The Scripps Research Institute Molecular Screening Center
PAD4 inh = blocks human protein arginine deiminase 4; recombinant PAD4, RCA probe fluorescence polarization; 330,000 tested, 0.41% active; Q9UM07; inhibition, % at 6.36 µM;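 active = percent inhibition above a cutoff equal to the mean of all tested compounds plus 3 SD, cut at about 15% in these data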
Target sequence (Q9UM07 whole entry, looked up): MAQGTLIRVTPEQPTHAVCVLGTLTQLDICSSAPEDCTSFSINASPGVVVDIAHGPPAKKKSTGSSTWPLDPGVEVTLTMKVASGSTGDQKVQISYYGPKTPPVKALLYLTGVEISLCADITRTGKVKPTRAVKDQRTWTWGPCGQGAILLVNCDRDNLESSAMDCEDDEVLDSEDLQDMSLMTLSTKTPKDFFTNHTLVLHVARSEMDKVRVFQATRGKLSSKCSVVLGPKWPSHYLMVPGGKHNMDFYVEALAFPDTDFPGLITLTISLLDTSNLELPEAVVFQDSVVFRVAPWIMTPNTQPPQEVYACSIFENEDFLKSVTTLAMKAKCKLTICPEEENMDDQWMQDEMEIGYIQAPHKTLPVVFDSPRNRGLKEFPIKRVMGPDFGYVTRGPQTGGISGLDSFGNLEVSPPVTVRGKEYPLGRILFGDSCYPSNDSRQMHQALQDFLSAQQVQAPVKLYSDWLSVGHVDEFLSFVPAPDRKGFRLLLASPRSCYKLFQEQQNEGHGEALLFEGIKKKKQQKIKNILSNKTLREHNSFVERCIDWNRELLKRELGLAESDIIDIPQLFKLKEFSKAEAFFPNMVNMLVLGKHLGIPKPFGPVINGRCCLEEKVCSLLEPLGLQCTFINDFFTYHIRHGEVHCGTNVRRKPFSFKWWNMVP
TDP2 inh = blocks human TDP2 phosphodiesterase activity | O95551 | 370,000 tested, 0.34% active | recombinant TDP2, T5PNP hydrolysis, p-nitrophenol absorbance 415 nm | inhibition, % at 12.8 µM | AID 720702;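 active = inhibition above the mean of all tested compounds plus 3 SD, set per campaign, cut at about 25% in these data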
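System – recombinant human TDP2 · Amount – 120 nM TDP2 per well · Buffer or medium – Mg2+-containing Tris-HCl buffer, pH 7.5 · Reagent – T5PNP substrate, 5 mM · Dosing – 12.8 µM single point, 1% DMSO · Incubation – 2 h at 37 °C · Measured by – epi absorbance · Read-out basis – percent inhibition · Benchmarks – high control without enzyme, low control DMSO plus TDP2 · Repeats – singlicate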
GSTO1 inh = GSTO1 inhibition, counter-screen for RBBP9 inhibitors; inhibition, % at 5.96 µM; AID 1974; recombinant GSTO1, activity-based probe fluorescence polarization; P78417; 300,000 tested, 1.1% active;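 active = inhibition above the campaign mean inhibition plus 3 SD, cut at about 35% in these data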
eLon inh = E. coli protease La inhibition | P0A9M0 | purified E. coli Lon protease, fluorescence polarization | inhibition, % at 7.94 µM | 360,000 tested, 0.42% active | AID 602123; in the data active = inhibition above about 13%, passing the limit was not always enough
PRMT1 inh = PRMT1 (human) inhibition, primary screen; AID 652257; recombinant PRMT1, activity-based probe fluorescence polarization; inhibition, % at 2.79 µM; Q99873; 370,000 tested, 1.3% active;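 active = inhibition above about 21% made by adding two undisclosed values, limit read from the data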
Each line names hits and unclear results; the compound was inactive in the other large screens. Compounds with a hit are over-represented: about 2.5% of the library has one in this group of screens.

N#CC1=C(N)C(C#N)(C#N)C(c2cccnc2)C2CC(c3ccccc3)CC=C12 (stereo unspecified)	eLon inh 18.1 (no result: TDP2 inh, PRMT1 inh)
CCCCS(=O)c1c(O)c2ccccc2[nH]c1=O (stereo unspecified)	PRMT1 inh 22.2
COc1ccccc1Nc1ccc(N)cc1	GSTO1 inh 35.4
Cc1cc(C(=O)NCc2cccs2)c(C)o1	PRMT1 inh 21.5
COc1ccc([C@H]2OC(=O)C[C@H]2C(=O)N2CCN(c3ccccc3Cl)CC2)cc1OC	none (no result: PAD4 inh, GSTO1 inh, eLon inh)
CCOc1ccc(N2C(=O)CC(Cc3cc(C)cc(C)c3)C2=O)cc1 (stereo unspecified)	none (no result: PAD4 inh, GSTO1 inh)
CC1=C(Nc2ccc(C(=O)O)cc2)C(=O)c2ccccc2C1=O	none
CC(C)(C)NC(=O)C1N(c2cccnc2)C(=O)C2C(C(=O)Nc3ccccc3F)C3(C)C=CC21O3 (stereo unspecified)	PRMT1 inh 21.7
CCCCOc1ccc(C(=O)NC2CCCCN(Cc3ccc(Cl)cc3)C2=O)cc1 (stereo unspecified)	none (no result: PAD4 inh, GSTO1 inh, eLon inh)
CCN(C[C@H]1[C@@H](c2ccc(C3=CCCC3)cc2)[C@H](CO)N1c1nc(C)c(C)s1)S(=O)(=O)c1ccccc1[N+](=O)[O-]	none (no result: PAD4 inh, GSTO1 inh, eLon inh)
CC1CCCCC1N(C)C1CCN(C(=O)CNC(=O)/C=C/c2cccc(Cl)c2)CC1 (stereo unspecified)	PRMT1 inh 22.2
COc1ccccc1-c1nc(SCC(=O)N2CCC(C(N)=O)CC2)n[nH]1	none (no result: GSTO1 inh)
CC(OP(=O)(O)C(NC(=O)[C@H](Cc1ccc(O)cc1)NC(=O)OC(C)(C)C)C(C)C)C(=O)O (stereo partly specified)	none (no result: PAD4 inh, GSTO1 inh, eLon inh)
O=C(Oc1nsnc1N1CCOCC1)N(c1ccccc1)c1ccccc1	none
COc1ccc(S(=O)(=O)N(C)C[C@@H]2Oc3c(NC(=O)Nc4ccccc4)cccc3C(=O)N([C@@H](C)CO)C[C@H]2C)cc1	none (no result: PAD4 inh, GSTO1 inh, eLon inh)
Cc1cccc(-n2c3nc(=O)[nH]c(=O)c-3cc3c(C)nn(-c4ccccc4)c32)c1C	none
CCOC(=O)C1=C(c2ccccc2)N=c2s/c(=C\c3ccco3)c(=O)n2C1c1cccs1 (stereo unspecified)	PRMT1 inh 23.2
O=c1[nH]c2ccccc2c(O)c1O	PRMT1 inh 75.0
FC(F)(F)c1ccccc1C(C#Cc1ccccc1)NCc1ccc2c(c1)OCO2 (stereo unspecified)	none (no result: PAD4 inh, GSTO1 inh, eLon inh)
O=C1c2ccccc2C(=O)C1c1ccc(Cl)cc1	none
Cc1ccc(-c2cc(C(=O)OCC(=O)N(C)c3c(N)n(Cc4ccccc4)c(=O)[nH]c3=O)c3ccccc3n2)o1	PRMT1 inh 23.9
COc1ccc(C(=O)CSc2nnc(-c3cc(C)on3)o2)cc1	GSTO1 inh 36.0
O=[N+]([O-])c1ccccc1/C=C/C1Nc2cccc3cccc(c23)N1	PRMT1 inh 21.5 (no result: PAD4 inh, GSTO1 inh, eLon inh)
CCCCn1c(N)c(N(CCC(C)C)C(=O)c2cc(-c3ccco3)nc3ccccc23)c(=O)[nH]c1=O	PRMT1 inh 21.9
C=C1C(=O)[C@]23C[C@H]1CCC2[C@@]1(C)C(C[C@@H]3O)[C@](C)(C(=O)OC)CC[C@@H]1OC(C)=O (stereo partly specified)	PRMT1 inh 24.2 (no result: PAD4 inh, GSTO1 inh)
N#Cc1c(N)c(C#N)c(-c2ccc(O)cc2)c2c1CCCC2	none
C=C1C(=O)[C@]23C[C@H]1CC[C@H]2[C@]1(C)[C@@H](OC(C)=O)CC[C@@](C)(C(=O)OC)[C@H]1C[C@@H]3OC(C)=O	none (no result: PAD4 inh, GSTO1 inh)
CCCCCCN1CCS(=O)(=O)N(Cc2ccc(C)cc2)C(C(=O)OC)C1 (stereo unspecified)	none (no result: PAD4 inh, GSTO1 inh, eLon inh)
Cc1ccccc1N1CCN(C(=O)COc2cc(=O)n(C)c3ccccc23)CC1	none (no result: PAD4 inh, GSTO1 inh, eLon inh)
Cc1ccc(NCc2nnc(SCC(=O)c3ccccc3)n2Cc2ccco2)c(C)c1	PRMT1 inh 23.9
Cc1ccc(C(=O)Sc2cccccc2=O)cc1	GSTO1 inh 37.0, PRMT1 inh 45.4
Cc1cccc(CS(=O)(=O)c2ncc(Cl)c(C(=O)NCc3ccccc3)n2)c1	PRMT1 inh 23.9
O=C1c2nc3cc(-c4ccco4)[nH]n3c(=O)c2CN1C1CCCCC1	PRMT1 inh 23.3
CCOC(=O)c1csc(-c2csc(CCNC(=O)c3ccccc3)n2)n1	none (no result: PAD4 inh, GSTO1 inh)
C=CCN1[C@@H](Cc2ccccc2)COc2cccc(N3CCCC3)c2S1(=O)=O	none (no result: PAD4 inh, GSTO1 inh, eLon inh)
CN(C)c1ccc(C(=O)Nc2nnc(-c3ccc(Cl)cc3)o2)cc1	GSTO1 inh 35.7
Oc1ccc(N2CCN(Cc3cc4c(cc3Br)OCCO4)CC2)cc1	PRMT1 inh 23.4
CC/C(=N/Nc1cccc(C)c1)c1cnnc(SC)n1	GSTO1 inh 49.5
O=C(Nc1ccc(Br)cc1)OCCN1CCCC12CCC(c1ccccc1)CC2 (stereo unspecified)	none (no result: PAD4 inh, GSTO1 inh, eLon inh)
Fc1ccccc1/C=N/n1cc(-c2ccccc2)[nH]c1=S	PRMT1 inh 23.8
CCOc1cc(C2C(C#N)=C(N)OC3=C2C(=O)CC(C)(C)C3)cc([N+](=O)[O-])c1O (stereo unspecified)	none
COCCCN1C(=O)[C@H](CC(=O)NCC2CCCCC2)[C@]2(C(=O)OC)CCCCC=C12	none (no result: PAD4 inh, GSTO1 inh, eLon inh)
CC(=O)Nc1ccc(CN2C(=O)C(C)ON=C2c2ccccc2-c2ccco2)cc1 (stereo unspecified)	PRMT1 inh 22.6 (no result: PAD4 inh, GSTO1 inh)
CCCn1c2ccccc2c2nnc(SCCN3CCOCC3)nc21	PRMT1 inh 23.9
C[C@@H]1OC(C2CCCCC2)N(C)[C@H]2C[C@H]3c4[nH]c5cccc(-c6cccc(F)c6)c5c4CCN3C(=O)[C@@H]12 (stereo partly specified)	none (no result: PAD4 inh, GSTO1 inh, eLon inh)
Cc1ccc(C(=O)N/C(=C\c2ccc(-c3ccccc3[N+](=O)[O-])o2)C(=O)NCCCN2CCOCC2)cc1	GSTO1 inh 36.1
COc1ccc(-c2nnc(SCC(=O)NN=C(C)c3cccc4ccccc34)n2-c2ccc(C)cc2)cc1	none (no result: PAD4 inh, GSTO1 inh, eLon inh)
O=C(Nc1cccc(F)c1)OCCN1CCCC12CCC(c1ccccc1)CC2 (stereo unspecified)	none (no result: PAD4 inh, GSTO1 inh, eLon inh)
COc1ccccc1NC(=O)OC1CCC12CCCCC2 (stereo unspecified)	none (no result: PAD4 inh, GSTO1 inh, eLon inh)
Cn1nnc2sc3c(c2c1=O)CCCC3	PRMT1 inh 22.4
CCC(C(=O)Nc1ccccc1N1CCCC1)c1ccccc1F (stereo unspecified)	none (no result: PAD4 inh, GSTO1 inh, eLon inh)
C#CCSc1nnc(-c2sc(-c3ccccc3)nc2C)n1C	GSTO1 inh 73.8
O=C1C(=Cc2ccco2)CCCC1=Cc1ccco1	PRMT1 inh 28.9 (no result: PAD4 inh, GSTO1 inh)
O=C(CC(=O)c1ccccc1)Nc1cccnc1	none
CC/C(=N/Nc1ccc(Cl)cc1)c1cnnc(SC)n1	GSTO1 inh 50.5
Cn1c(SCCN2CCCC2)nnc1C1CCN(S(=O)(=O)c2cccc(F)c2)CC1	none
COC(=O)[C@@]1(C(C)C)N=C(c2cc(OC)c(OC)c(OC)c2)[C@]2(O1)C(=O)N(Cc1cn(Cc3ccccc3)nn1)c1ccc(F)cc12	none (no result: PAD4 inh, GSTO1 inh, eLon inh)
COc1ccc(/C=C2\SC(=S)N(CC(=O)N(C)C3CCS(=O)(=O)C3)C2=O)cc1 (stereo unspecified)	none
C=CCN(CC#Cc1ccc(C(F)(F)F)cc1)Cc1ccc(OC)cc1OC	none (no result: PAD4 inh, GSTO1 inh, eLon inh)
COc1ccc(Oc2cc(Cl)nc(N)n2)cc1	none
Cc1ccc(C)c(/C=N/n2cc(-c3ccccc3)[nH]c2=S)c1	PRMT1 inh 24.2
COc1ccc(NC(=O)Nc2cc(NC(=O)Nc3ccc(OC)cc3)c(C)nc2C)cc1	none
COc1cc(CNn2cn[nH]c2=S)cc(Br)c1OCc1ccccc1F	PRMT1 inh 23.7
CCOC(=O)Nc1ccc2c(c1)[C@@]1(CC(=O)N(CC(C)C)C1c1ccccc1)C(=O)N2C (stereo partly specified)	none (no result: PAD4 inh, GSTO1 inh, eLon inh)
O=C(Nc1ccccc1SC(=O)c1ccccc1)c1ccccc1	PRMT1 inh 93.5 (no result: PAD4 inh, GSTO1 inh)
